CRFBP-R2 block = CRF-BP/CRF-R2 complex antagonism; inhibition, % at 11.8 µM; actives 0.59% (n = 350,000); HEK293 CRF-R2/CRF-BP, CRF-induced calcium fluorescence;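 active means inhibition of the ligand-induced calcium signal above about 50% at the single tested concentration, limit read from the data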
CSN inh = inhibitors of human CSN-mediated cullin deneddylation; Q92905; Purified CSN, SCF-Nedd8-OG deneddylation, fluorescence polarization; inhibition, % at 12.5 µM; actives 0.38% (n = 360,000); AID 651999;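 active means pattern-corrected inhibition above about 35%, with an unprinted fluorescence ratio check between 0.5 and 1.5, limit read from the data, passing the limit was not always enough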;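 further: 0% = enzyme with substrate and 100% = substrate without enzyme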
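Material: human Csn5 produced in HEK293T cells; Input: enzyme 0.24 nM; Reagent: SCFSkp2-Nedd8OG substrate at 10 nM final; Dosing: 12.5 µM compound; Incubation: 90 min reaction at room temperature; Detection: fluorescence polarization of the substrate; Evaluation: % inhibition of substrate cleavage by Csn5; Control set: substrate-only high control, full reaction low control.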
CRFBP-R2 agonist = agonists of human CRF-binding protein/CRF-R2 receptor complex. HEK293 CRF-R2/CRF-BP, calcium dye fluorescence (FLIPR); percent of saturating CRF peptide response. activation, % at 13.2 µM. actives 0.46% (n = 350,000);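 active means activation of at least 50%, plus an integration ratio under a set limit after plate pattern correction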;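 further: plate controls were neutral control wells without compound for no effect and CRF at EC100 for full effect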
TPT1 inh = blocks Candida albicans tRNA 2'-phosphotransferase; recombinant caTPT1, FP RNA substrate dephosphorylation; inhibition, % at 5 µM; actives 0.81% (n = 300,000);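 active means inhibition above the mean of all tested compounds plus 3 SD, set per screening campaign, cut at about 24% in these data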;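 further: plate controls were DMSO alone for no effect and ferristatin control at 100 nM for full effect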
HNF4A DNA FP = change in binding of human HNF4 alpha to DNA | HNF4a-FITC DNA binding, fluorescence polarization, 1 h | activity change, % at 10 µM | actives 0.3% (n = 360,000); in the data active means activity change above about 30%, passing the limit was not always enough
Target sequence (P41235 whole entry, looked up): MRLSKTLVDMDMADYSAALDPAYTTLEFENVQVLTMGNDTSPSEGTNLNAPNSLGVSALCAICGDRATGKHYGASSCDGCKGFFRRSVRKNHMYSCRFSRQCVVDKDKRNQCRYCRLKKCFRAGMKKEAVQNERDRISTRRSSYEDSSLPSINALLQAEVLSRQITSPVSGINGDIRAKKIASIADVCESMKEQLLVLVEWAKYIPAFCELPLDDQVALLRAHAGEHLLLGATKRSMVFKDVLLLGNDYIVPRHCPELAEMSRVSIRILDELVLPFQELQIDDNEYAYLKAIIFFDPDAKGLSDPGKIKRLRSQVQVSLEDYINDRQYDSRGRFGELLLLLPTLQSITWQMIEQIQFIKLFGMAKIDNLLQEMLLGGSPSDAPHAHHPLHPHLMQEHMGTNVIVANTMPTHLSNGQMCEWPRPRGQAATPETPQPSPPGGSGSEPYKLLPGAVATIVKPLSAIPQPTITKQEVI
Rpn11 inh = blocks the human proteasome subunit Rpn11; O00487; human 26S proteasome, Ub4-pepOG fluorescence polarization; 20S core pre-blocked with epoxomicin; calls only at 20 µM; actives 0.59% (n = 360,000); AID 588493;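 active means inhibition at 20 µM, scaled to each plate's controls, above about 33%, limit read from the data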
caTPT1 confirm = TPT1 (C. albicans) inhibition, confirmation. AID 2149. recombinant caTPT1, fluorescence polarization, RNase T1 coupled. actives 74% (n = 2,400). shares compounds with TPT1 inh. inhibition, % at 5 µM;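 active means inhibition above the primary screen limit, the mean inhibition of all tested compounds plus 3 SD, cut at about 25% in these data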
RNase T1 counter = RNase T1 inhibition in TPT1 counter-screen | shares compounds with TPT1 inh | RNase T1 cleavage, fluorescence polarization, 1536-well | inhibition, % at 5 µM | actives 83% (n = 2,400);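 active means inhibition above the solvent-only control well mean plus 3 SD, limit set per screening run, cut at about 23% in these data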;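 further: plate controls were DMSO wells with enzyme for no effect and wells without RNase T1 for full effect; inhibitors block cleavage so intact labeled substrate keeps polarization high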
Target sequence (P00651 whole entry, looked up): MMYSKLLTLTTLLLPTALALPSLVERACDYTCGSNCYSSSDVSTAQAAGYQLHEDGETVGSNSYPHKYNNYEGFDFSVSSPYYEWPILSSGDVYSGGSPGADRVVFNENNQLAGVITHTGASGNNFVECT
An asterisk follows results filed as active; i = inactive; nt = no result shown; + = active, no number. Most compounds without a hit are left out; they make up all but 2.3% or so of the library.

SMILES | CRFBP-R2 block | CSN inh | CRFBP-R2 agonist | TPT1 inh | HNF4A DNA FP | Rpn11 inh | caTPT1 confirm | RNase T1 counter
Cn1c(-c2c(N)n(C3CCCC3)c3nc4ccccc4nc23)nc2ccccc21 | -71 | 4 | 27 | 39* | 10 | i | 43* | 51*
COc1ccc(/C=C2\SC(=S)N(CCC(=O)Nc3ccccc3C(=O)O)C2=O)cc1 | 16 | -1 | 0 | 2 | -4 | i | nt | nt
CN(Cc1ccccc1)C(=O)c1ccc(NC(=O)Cc2cccc(NC(=O)C3CCCN(C(=O)CCc4ccccc4)C3)c2)cc1 (stereo unspecified) | 4 | 2 | 2 | nt | 0 | i | nt | nt
C=CCOc1ccc(CNCc2cccnc2)cc1OCC | 8 | 0 | 0 | -1 | 4 | i | nt | nt
CCc1nnc(NS(=O)(=O)c2ccc(N/C=C(\C=O)c3nc4cc(Cl)ccc4o3)cc2)s1 | 48 | 8 | 0 | 80* | 3 | i | 11 | 17
COC(=O)c1sccc1NC(=O)Cc1ccc(OC)cc1 | 31 | 2 | 0 | 0 | -2 | i | nt | nt
Cc1ccccc1Nc1c(-c2ccccn2)nc2ccccn12 | 1 | -3 | -4 | -2 | -4 | i | nt | nt
COCCCn1c(O)c(/C=C2\N=C(C#N)C(=Nc3ccc(C)cc3)O2)sc1=S | -21 | 20 | 9 | 79* | 110 | nt | 80* | 85*
CCOc1ccc(/C=C/C(=O)c2cc(Br)ccc(=O)c2O)cc1 | -26 | 18 | 5 | 24* | -7 | i | 32* | 41*
O=C(N/N=C/c1ccc(-c2cccc(C(F)(F)F)c2)o1)c1ccccc1Br | -34 | 17 | 20 | 39* | 6 | i | 38* | 49*
O=C(CSc1nnc(COc2ccccc2)o1)N1CCCC1 | -1 | -4 | -1 | -1 | 1 | i | nt | nt
O=C(c1ccccc1)N1CCC(=O)N(C(CO)Cc2ccccc2)CC1 (stereo unspecified) | 3 | -3 | 0 | -7 | 5 | i | nt | nt
CCc1ccc(OCC(=O)c2c(O)c3ccccc3oc2=O)cc1 | 12 | -3 | -4 | 4 | 4 | i | nt | nt
CC1=C(C(=O)OCC2CCCO2)C(c2ccccc2Cl)NC(=O)N1 (stereo unspecified) | 9 | -4 | -1 | -2 | -2 | i | nt | nt
Cc1ccc(-c2c[n+](CC(=O)OCc3ccccc3)c3n2CCC3)cc1 | 4 | -2 | -1 | 6 | -2 | i | nt | nt
Cc1cc(-c2cccs2)c2c(N)c(C(=O)c3ccc4c(c3)OCO4)sc2n1 | -197 | 15 | 109* | 37* | 33 | i | 58* | 67*
CCc1c(C)nc2cc(-c3ccc(Cl)cc3)[nH]n2c1=O | 15 | -3 | -2 | -4 | -1 | i | nt | nt
O=C(NCCN1CCOCC1)c1ccc(Cl)cc1 | 13 | 2 | 0 | -1 | -2 | i | nt | nt
Cc1cc2c(N=O)c(NO)ccc2[nH]1 | -2 | -2 | 2 | -1 | 1 | i | nt | nt
N#Cc1ccc(Oc2nc(C(N)=O)cc(-c3ccccc3)n2)cc1 | 5 | -3 | -1 | 2 | 2 | i | nt | nt
Cc1cc(C=C2C(=O)c3ccccc3C2=O)c(C)n1-c1cccc(C(=O)O)c1 | 3 | 5 | 0 | 31* | 2 | i | 41* | 51*
O=C(Nc1nc2ccc(F)cc2s1)c1cccc(S(=O)(=O)N2CCc3ccccc32)c1 | -31 | -2 | 1 | -3 | 2 | i | nt | nt
COc1ccc(/C=C/C=C2\NC(=S)NC2=O)cc1 | -13 | -1 | 2 | 28* | 15 | i | 19 | 32*
CC1=NN(c2ccccc2)C(=O)/C1=C/C=C/C=C/N(C)C | 9 | 104 | -1 | 124* | 190 | nt | 94* | 102*
Cn1cc(/C=C/c2cc[n+](C)cc2)c2cc(Cl)ccc21 | -14 | 0 | 20 | 60* | 93 | nt | 68* | 70*
SMILES | CRFBP-R2 block | CSN inh | CRFBP-R2 agonist | TPT1 inh | HNF4A DNA FP | Rpn11 inh | caTPT1 confirm | RNase T1 counter
Cc1ccc(N/C=C/C(=O)c2cccs2)cc1C | 14 | -3 | 5 | 3 | 1 | i | nt | nt
O=C(NCCNC(=O)c1ccco1)c1cccc(F)c1 | 3 | -5 | -1 | 47* | 1 | i | 10 | 12
Cn1ccnc1SCC(=O)c1cc2ccccc2o1 | 22 | 5 | 3 | 61* | 15 | i | 29* | 41*
COc1ccc(N(C(=O)CCl)C(C(=O)NCCc2ccccc2)c2cccs2)cc1Cl (stereo unspecified) | -81 | 4 | 1 | 1 | 0 | i | nt | nt
C/C(=N/NC(N)=S)c1cc2ccc(O)cc2oc1=O | -16 | 71 | 19 | 25* | 86 | nt | 90* | 97*
CN(C)Cc1cc(C(C)(C)C)cc(N2CCOCC2)c1O | 13 | -5 | 0 | nt | 3 | i | nt | nt
O=C(Nc1ccccc1F)C(=Cc1sc(N2CCOCC2)nc1-c1ccccc1)C(=O)Nc1ccccc1F | -35 | -15 | 17 | 48* | -55 | i | -24 | -3
C[C@]12C=CC(=O)C=C1CC[C@@H]1C2=CC[C@]2(C)[C@@H](C(=O)CN3CCN(c4cc(N5CCCC5)nc(N5CCCC5)n4)CC3)CC[C@@H]12 | -15 | 5 | 5 | 31* | 6 | i | 29* | 41*
COCCN1C(=O)CCC1(C)C(=O)NC1CCCC1 (stereo unspecified) | nt | -1 | nt | nt | 6 | i | nt | nt
COc1ccccc1N1C(=O)C2C(C(=O)c3ccccc3)=NN(c3ccccc3)C2C1=O (stereo unspecified) | -35 | 4 | 38 | 23 | -3 | i | nt | nt
CCS(=O)(=O)NCc1ccc2[nH]c3c(c2c1)CCCC3 | nt | nt | nt | -3 | nt | nt | nt | nt
O=[N+]([O-])c1ccc(N/N=C/c2ccccc2O)cc1 | -19 | 11 | 6 | 50* | 23 | i | 69* | 81*
COc1cc2c(cc1OC)-c1cc(OCCN3CCOCC3)nc(=O)n1CC2 | -6 | 12 | -1 | 25* | 3 | i | 32* | 44*
CCc1nnc(NC(=O)CSc2sc3c(O)cc(=O)[nH]c3c2C#N)s1 | 7 | 30 | 4 | 49* | -35 | + | 14 | 18
CC[C@H](C)/C=C(C)/C=C/C(=O)Cc1cc(O)c(C)c(O)c1C=O | -13 | 34 | 18 | 34* | 36 | i | 31* | 41*
COc1ccc(O)c(CNn2c(-c3ccc(Br)cc3)nc3ccccc3c2=O)c1 | -4 | -2 | 1 | 0 | 2 | i | nt | nt
O=C1NC(=S)N/C1=C\c1ccc(N2CCOCC2)cc1 | -15 | 7 | 5 | 26* | 16 | i | 26* | 33*
CN1CCc2c(sc(/N=C/c3cc(Cl)ccc3O)c2C#N)C1 | -12 | 23 | 1 | 27* | 20 | i | 28* | 38*
